Experimental data collected from several papers.
Cell line: MCF7
Effect on: cell growth or viability

SMILES	technique	time	IC50
CCOC(=O)c1c(C)nc2ccc(-c3ccc(F)cc3)cc2c1O	MTT	48 h	11 µM
CC(=O)O[C@@H]1[C@@H](OC(C)=O)[C@H](OC(C)=O)CO[C@H]1n1cc(Cn2c(C(=O)/C=C/c3ccc(F)cc3)nc3ccccc32)nn1	LDH	48 h	2.98 µM
NNc1nc2c(Cl)cc(Cl)cc2c(=O)n1-c1ccccc1	MTT	48 h	> 200 µM
COc1ccc(-n2cc(CNC(=O)[C@@]3(C)[C@H](O)CC[C@@]4(C)[C@H]3CC[C@]3(C)[C@@H]4C(=O)C=C4[C@@H]5[C@@H](C)[C@H](C)CC[C@]5(C)CC[C@]43C)nn2)cc1	MTT	24 h	79 µM
COc1ccc(N(Cc2csc(-c3ccccc3)n2)C(=O)CCCCCC(=O)NO)cc1	MTT	72 h	3.12 µM
Nc1ccn([C@@H]2O[C@H](CO)[C@@H](O)C2(F)F)c(=O)n1	MTT	48 h	1.59 mg/L
O=[N+]([O-])c1cc(Br)c(O)c(C=NNc2ccc(C(F)(F)F)cc2)c1	MTT	24 h	8 µM
O=C(O)c1c[nH]c2ccc(Oc3ccccc3)cc2c1=O	MTT	24 h	311 µM
NNc1nc2ccc(Br)cc2c(=O)n1-c1ccccc1	MTT	48 h	46.4 µM
COc1cccc2c1C(=O)c1c(O)c3c(c(O)c1C2=O)C[C@@](O)(C(=O)CO)C[C@@H]3O[C@H]1C[C@H](N)[C@H](O)[C@H](C)O1	MTT	48 h	0.5 µM
C/C(=N\C(=O)/N=C(\C)c1c(O)c2ccccc2oc1=O)c1c(O)c2ccccc2oc1=O	MTT	48 h	14.6 µM
COc1ccc(C=NNC(=O)c2cc(-c3ccccc3)n(-c3ccc(S(N)(=O)=O)cc3)n2)cc1OC	fluorescence	48 h	21.1 µM
O=C(C=Cc1cccs1)c1ccc(OCCOc2ccc(C(=O)C=Cc3cccs3)cc2)cc1	MTT	48 h	7.87 µM
c1ccc(Cc2nnc(-c3nn(Cc4ccccc4)c4ccccc34)o2)cc1		48 h	114 µM
COc1ccc(N=C2SCC(=O)N2c2nnc(-c3ccc(C(F)(F)F)cc3N=C3SCC(=O)N3c3ccc(OC)cc3)s2)cc1	MTT		73.5 µM
O=C1C(=Nc2ccccc2Br)c2ccccc2N1Cc1ccccc1	MTT	48 h	2.16 µM
Cc1ccc(C(C)C)c(OC2=C(Cl)C(=O)c3ccccc3C2=O)c1	MTT	24 h	4.59 mg/L
O=C1CSC(=Nc2cc(C(F)(F)F)ccc2-c2nnc(N3C(=O)CSC3=Nc3ccc([N+](=O)[O-])cc3)s2)N1c1ccc([N+](=O)[O-])cc1	MTT		79.5 µM
CC(C)[C@@H](CS(=O)(=O)C(C)C)N1C(=O)[C@@](C)(CC(=O)O)C[C@H](c2cccc(Cl)c2)[C@H]1c1ccc(Cl)cc1	ATP luminescence	48 h	~3.9 µM
O=C1C(=Nc2cccc(Cl)c2)c2ccccc2N1Cc1ccc([N+](=O)[O-])cc1	MTT	48 h	6.95 µM
CN(C)C(=S)[N-]N=C(c1ccccn1)c1ccccn1.[O]=[V+]=[O]	MTT		0.89 µM
Cc1cccc(N=C2C(=O)Nc3ccccc32)c1	MTT	48 h	73.4 µM
O=C1/C(=C/c2ccc3ccccc3c2O)NC(=S)N1c1ccccc1	MTT		8.1 mg/L
